In ChEMBL document CHEMBL1125310, “(R)-2-(3-mercapto-2(S)-methyl-1-oxo-propoxy)-3-(methylthio)propanoic acid, the first ultra-short-acting angiotensin converting enzyme inhibitor” (J Med Chem, 1992):

How the values were obtained:
[1] = Half-life (hydrolysis) in human blood; type: ADME
[2] = target: T1, Angiotensin-converting enzyme (Oryctolagus cuniculus) (UniProt P12822); test: Inhibitory activity towards purified rabbit lung angiotensin I converting enzyme
T1 sequence (whole entry): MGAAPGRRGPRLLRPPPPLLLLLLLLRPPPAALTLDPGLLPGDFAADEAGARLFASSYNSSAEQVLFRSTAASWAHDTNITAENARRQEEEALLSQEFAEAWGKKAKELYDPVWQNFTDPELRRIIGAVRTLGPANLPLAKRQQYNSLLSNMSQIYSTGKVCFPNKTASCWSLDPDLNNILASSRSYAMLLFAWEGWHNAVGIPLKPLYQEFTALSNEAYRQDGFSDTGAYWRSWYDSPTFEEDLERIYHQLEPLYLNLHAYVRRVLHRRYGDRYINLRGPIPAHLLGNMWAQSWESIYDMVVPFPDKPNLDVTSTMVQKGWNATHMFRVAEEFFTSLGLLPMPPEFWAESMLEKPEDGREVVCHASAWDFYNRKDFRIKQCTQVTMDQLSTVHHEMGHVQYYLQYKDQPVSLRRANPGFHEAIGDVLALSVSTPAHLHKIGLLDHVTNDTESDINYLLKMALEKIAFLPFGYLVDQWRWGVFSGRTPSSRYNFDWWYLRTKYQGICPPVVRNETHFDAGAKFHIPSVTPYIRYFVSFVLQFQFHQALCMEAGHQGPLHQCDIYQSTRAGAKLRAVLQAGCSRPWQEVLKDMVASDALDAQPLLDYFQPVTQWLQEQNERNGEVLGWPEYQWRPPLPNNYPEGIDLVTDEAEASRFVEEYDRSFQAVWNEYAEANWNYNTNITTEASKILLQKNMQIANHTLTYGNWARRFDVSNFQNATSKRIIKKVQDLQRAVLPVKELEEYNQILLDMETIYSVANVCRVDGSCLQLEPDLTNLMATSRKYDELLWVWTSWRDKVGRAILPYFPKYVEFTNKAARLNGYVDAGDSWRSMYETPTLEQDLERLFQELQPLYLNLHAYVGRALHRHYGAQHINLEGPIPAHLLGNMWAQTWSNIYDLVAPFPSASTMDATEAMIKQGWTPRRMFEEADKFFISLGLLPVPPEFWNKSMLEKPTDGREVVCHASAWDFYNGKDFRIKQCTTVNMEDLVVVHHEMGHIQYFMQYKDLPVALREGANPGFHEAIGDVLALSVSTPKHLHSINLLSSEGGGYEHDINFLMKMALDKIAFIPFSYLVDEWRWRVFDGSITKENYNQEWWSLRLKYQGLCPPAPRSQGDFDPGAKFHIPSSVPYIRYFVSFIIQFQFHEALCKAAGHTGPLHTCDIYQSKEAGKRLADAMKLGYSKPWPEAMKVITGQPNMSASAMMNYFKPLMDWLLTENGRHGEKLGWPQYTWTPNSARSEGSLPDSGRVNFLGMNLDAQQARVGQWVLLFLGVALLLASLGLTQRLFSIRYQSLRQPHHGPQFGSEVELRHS
Method in brief: (§1)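 Purified rabbit lung ACE was used, following a published method with two changes: Zn2+ (20 μM) was added to the purified enzyme, and the substrate was radiolabeled. The read-out was inhibition of enzyme activity.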

[3] = target: T1, Angiotensin-converting enzyme (Oryctolagus cuniculus); test: Inhibitory activity towards purified rabbit lung angiotensin I converting enzyme at 10 e-4 M
[4] = target: T1, Angiotensin-converting enzyme (Oryctolagus cuniculus); test: Inhibitory activity towards purified rabbit lung Angiotensin I converting enzyme; method in brief: as §1
[5] = target: T1, Angiotensin-converting enzyme (Oryctolagus cuniculus); test: Inhibitory activity towards purified rabbit lung angiotensin I converting enzyme; no inhibition at 10 e-5 M

| Compound | half-life [1] | IC50 [2] | IC50 [4] | also measured |
| --- | --- | --- | --- | --- |
| C[C@H](CS)C(=O)O | – | – | – | inhibition [3]: 30% |
| C[C@H](CS)C(=O)N1CCC[C@H]1C(=O)O | – | – | 2.7 nM | – |
| CCC(CC)SC[C@H](OC(=O)[C@H](C)CS)C(=O)O | 37 min | 2 nM | – | – |
| C[C@H](CS)C(=O)O[C@@H](CSC1CCCC1)C(=O)O | 27 min | – | 1.8 nM | – |
| CSC[C@H](O)C(=O)O | – | – | – | inhibition [5]: no inhibition at 10 e-5 M |

Second part, led by results:

| half-life [1] | IC50 [2] | IC50 [4] | Compound | also measured |
| --- | --- | --- | --- | --- |
| 53 min | 123 nM | – | C[C@H](CS)C(=O)OCC(=O)O | – |
| 20 min | 2.8 nM | – | CC(C)SC[C@H](OC(=O)[C@H](C)CS)C(=O)O | – |
| 23 min | – | 10.6 nM | C[C@H](CS)C(=O)O[C@@H](Cc1ccccc1)C(=O)O | – |
| > 60 min | – | 3.2 nM | C[C@H](CS)C(=O)O[C@@H](CSCc1ccccc1)C(=O)O | – |
| > 60 min | – | 84.7 nM | C[C@H](CS)C(=O)N[C@@H](Cc1ccccc1)C(=O)O | – |
| 14 min | 5.7 nM | – | CSC[C@H](OC(=O)[C@H](C)CS)C(=O)O | – |
